Series [1] can be described thus: Toxicity in po dosed BALB/c mouse administered as single dose. Format: organism-based. As to conditions: in vivo; call rule not given here. The procedure, abridged:
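Oral gavage of aqueous solution at a single dose of 1000 mg/kg. Untreated and water-vehicle mice served as controls; 16 mice in total (8 male/8 female). Mice were sacrificed 1 week after dosing. Heart, liver, spleen, lung and kidney were formalin-fixed, paraffin-embedded, sectioned at 3 μm, H&E-stained, and examined for gross morphology.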

Series [2] relates to Mus musculus. Put plainly: Toxicity in BALB/c mouse assessed as pathological changes in liver at 1000 mg/kg, po administered as single dose by hematoxylin-eosin staining method. In kind it is organism-based. More on the design: dose 1000 mg/kg, route oral. The settings on record: in vivo. The procedure, abridged:
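BALB/c mice, 16 in total (8 male, 8 female). DMAMCL was given by gavage as an aqueous solution, either 1000 mg/kg once or 500 mg/kg every day for seven doses. Controls were untreated and water-vehicle mice. Mice were killed 1 week after dosing. Heart, liver, spleen, lung and kidney were fixed in 10% neutral-buffered formalin, paraffin-embedded, cut into 3 μm sections, H&E-stained and examined microscopically for gross morphology.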

Series [3] has as its system Mus musculus. Nature of the series: Toxicity in BALB/c mouse assessed as pathological changes in heart at 1000 mg/kg, po administered as single dose by hematoxylin-eosin staining method. In kind it is organism-based. The arrangement: dose 1000 mg/kg, route oral. The settings on record: in vivo. The procedure, abridged: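 BALB/c mice (16 in total, 8 male/8 female) were given aqueous DMAMCL by gavage as a single 1000 mg/kg dose or 500 mg/kg daily for seven doses. Water-only and untreated mice served as controls. One week later, tissues were fixed in 10% neutral-buffered formalin, embedded in paraffin, cut into 3 μm sections, stained with H&E and examined microscopically.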

Series [4] is described as follows: Antitumor activity against human leukemia stem/progenitor cells xenografted in NOD/SCID mouse assessed as reduction of CD45+CD33+ cells in bone marrow at 100 mg/kg, po qd administered every other day total of seven doses starting from 8 weeks post grafting measured on day 85. Format: functional. More on the design: scale not given: the % may be the effect or the level left. The procedure, abridged: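 NOD/SCID mice, sublethally irradiated (280cGay), received primary AML M5 patient cells via tail vein in PBS 6−10 h later. From 8 weeks after engraftment, aqueous drug was given orally every other day for seven doses. Surviving mice were sacrificed on day 85 post-inoculation, and human CD45⁺CD33⁺ cells in bone marrow were measured by flow cytometry.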

The nature of series [5]: Oral bioavailability in mouse at 150 mg/kg. The settings on record: in vivo. In kind it is ADME, organism-based.
A short description of series [6]: Total clearance in mouse at 100 mg/kg, iv. In kind it is ADME, organism-based. The arrangement: dose 100 mg/kg, route intravenous. The settings on record: in vivo. The procedure, abridged: (§1)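 Male Kunming mice (20 2 g), fasted 12 h before dosing with water available, given DMAMCL as an aqueous solution iv (n = 5). Blood was drawn from the orbital veins at set times. DMAMCL and MCL in plasma were measured, and parameters were derived by a noncompartmental model.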

The nature of series [7]: Half life in mouse at 100 mg/kg, iv. In kind it is ADME, organism-based. The arrangement: dose 100 mg/kg, route intravenous. As to conditions: in vivo. In short, it runs like this:
as §1

Series [8] in a line: Cmax in mouse at 150 mg/kg, po. Format: ADME, organism-based. The arrangement: dose 150 mg/kg, route oral. As to conditions: in vivo. The procedure, abridged:
(§2)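 Male Kunming mice (20 2 g), fasted 12 h before dosing with water available, given DMAMCL as an aqueous solution po (n = 5). Blood was drawn from the orbital veins at set times. Plasma DMAMCL and MCL were followed, and parameters came from noncompartmental analysis.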

Series [9] is described as follows: Total clearance in mouse at 150 mg/kg, po. In kind it is ADME, organism-based. More on the design: dose 150 mg/kg, route oral. The settings on record: in vivo. In short, it runs like this: as §2
The nature of series [10]: Mean retention time (0 to t) in mouse at 150 mg/kg, po. The arrangement: dose 150 mg/kg, route oral. Format: ADME, organism-based. As to conditions: in vivo. In short, it runs like this: as §2
The nature of series [11]: AUC (0 to t) in mouse at 150 mg/kg, po. Format: ADME, organism-based. More on the design: dose 150 mg/kg, route oral. As to conditions: plasma. The procedure, abridged:
as §2

The nature of series [12]: Cytotoxicity against human leukemia stem/progenitor cells assessed as viable CD34+ cells at 10 uM after 18 hrs by annexin-V labeling-based flow cytometry. In kind it is functional, CD34+ cell.
The nature of series [13]: Cytotoxicity against human HL60/A cells after 18 hrs by annexin-V labeling-based flow cytometry. In kind it is functional, cell-based.
Series [14] concerns HL-60. Nature of the series: Cytotoxicity against human HL60 cells after 18 hrs by annexin-V labeling-based flow cytometry. Format: functional, cell-based. The settings on record: HL-60, 18 h.
Series [15] is described as follows: Drug degradation in HEPES buffer at pH 7.4 assessed as release of MCL up to 8 hrs. Format: physicochemical. As to conditions: pH 7.4, 8 h. The procedure, abridged:
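A 20 μL aliquot of prodrug solution was added to 980 μL HEPES buffer (pH 7.4, or below 5.0) and incubated at 37 °C. Samples were withdrawn over time, and prodrug and released parent were quantified by HPLC (mean, SD, n = 4).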

The test system of series [16] is Mus musculus. Put plainly: Toxicity in BALB/c mouse assessed as pathological changes in lung at 500 mg/kg, po administered every day for 7 days by hematoxylin-eosin staining method. As to conditions: in vivo, 168 h.
Series [17] deals with Mus musculus. Put plainly: Toxicity in BALB/c mouse assessed as pathological changes in heart at 500 mg/kg, po administered every day for 7 days by hematoxylin-eosin staining method. The settings on record: in vivo, 168 h.

On to `CC1=C2CC[C@@](C)(O)[C@@H]2[C@H]2OC(=O)[C@@H](CN(C)C)[C@@H]2CC1.Cl` [DIMETHYLAMINOMICHELIOLIDE HYDROCHLORIDE], for which the MTD in series [1] was found to be 1000 mg/kg. Moreover, the Activity result in series [2] is reported as “Non-toxic”; in series [3], “Non-toxic”; in series [4], 0.005%; in series [12], 60.4%; in [16], “Non-toxic”; in series [17], “Non-toxic”. This compound also registered a bioavailability in series [5] of 75%. The clearance in [6] is 37.7 mL/min/kg. Also, in [7], the half-life was 18.9 h. This compound also returned a Cmax in [8] of 19000 ng/mL. The same compound gave a CL/F in [9] of 51.3 mL/min/kg. In series [10], this compound displayed an MRT last of 8.85 h. In series [11], the AUC(0-t) amounted to 49600 ng·h/mL. Further, the half-maximal inhibitory concentration (IC50) in [13] was 21.5 µM; in [14], 17.2 µM. For the same compound, in series [15], the Drug degradation result is “Active”.

The values above are taken from ChEMBL document CHEMBL2202986, “Guaianolide sesquiterpene lactones, a source to discover agents that selectively inhibit acute myelogenous leukemia stem and progenitor cells” (J Med Chem, 2012).
